Laboratory results taken from ChEMBL document CHEMBL4359914, “Design, synthesis and biological evaluation of stereo- and regioisomers of amino aryl esters as multidrug resistance (MDR) reversers” (Eur J Med Chem, 2019).

Key:
[1] = molecular target: T1, ATP-dependent translocase ABCB1 (Homo sapiens, UniProt P08183); assay: Inhibition of P-gp in human K562/DOX cells assessed as drug level causing maximum increase in nuclear pirarubicin concentration incubated for 30 mins by fluorescence based assay relative to control; format: cell-based; conditions: 0.5 h
T1 sequence (P08183 whole entry): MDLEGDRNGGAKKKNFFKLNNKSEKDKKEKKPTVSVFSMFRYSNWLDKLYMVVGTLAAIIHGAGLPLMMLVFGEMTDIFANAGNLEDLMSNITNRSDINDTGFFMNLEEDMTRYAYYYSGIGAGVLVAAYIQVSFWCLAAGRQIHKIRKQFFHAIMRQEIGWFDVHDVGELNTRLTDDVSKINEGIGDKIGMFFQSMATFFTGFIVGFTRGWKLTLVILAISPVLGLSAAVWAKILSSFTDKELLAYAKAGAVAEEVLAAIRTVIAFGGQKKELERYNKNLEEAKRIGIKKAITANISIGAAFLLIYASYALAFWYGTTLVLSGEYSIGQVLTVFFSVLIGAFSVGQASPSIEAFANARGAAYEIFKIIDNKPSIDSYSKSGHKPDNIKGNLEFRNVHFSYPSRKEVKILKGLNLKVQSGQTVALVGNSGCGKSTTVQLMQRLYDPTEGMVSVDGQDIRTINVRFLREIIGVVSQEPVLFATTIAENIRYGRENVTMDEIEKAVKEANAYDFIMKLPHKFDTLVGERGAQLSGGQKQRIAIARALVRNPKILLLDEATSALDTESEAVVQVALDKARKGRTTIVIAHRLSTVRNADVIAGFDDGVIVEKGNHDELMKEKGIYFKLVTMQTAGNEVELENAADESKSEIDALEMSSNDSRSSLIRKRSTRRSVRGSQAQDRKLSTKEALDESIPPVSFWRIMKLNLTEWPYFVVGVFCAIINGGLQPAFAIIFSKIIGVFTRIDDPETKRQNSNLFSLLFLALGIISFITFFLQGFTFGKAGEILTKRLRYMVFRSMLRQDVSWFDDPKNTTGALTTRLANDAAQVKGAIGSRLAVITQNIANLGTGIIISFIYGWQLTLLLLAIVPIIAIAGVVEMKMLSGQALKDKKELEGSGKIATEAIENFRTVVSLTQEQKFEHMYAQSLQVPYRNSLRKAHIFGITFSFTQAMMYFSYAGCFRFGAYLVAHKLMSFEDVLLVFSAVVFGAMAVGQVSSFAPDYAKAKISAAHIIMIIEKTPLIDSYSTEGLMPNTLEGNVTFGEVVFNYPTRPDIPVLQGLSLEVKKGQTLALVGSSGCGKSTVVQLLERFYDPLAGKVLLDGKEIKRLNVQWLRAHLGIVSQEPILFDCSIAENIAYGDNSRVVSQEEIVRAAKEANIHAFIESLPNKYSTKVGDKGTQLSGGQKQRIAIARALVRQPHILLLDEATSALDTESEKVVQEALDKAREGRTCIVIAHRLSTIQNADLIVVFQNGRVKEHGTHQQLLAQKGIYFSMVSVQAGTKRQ

P-gp (MDR1, ABCB1) = P-gp (MDR1, ABCB1) (Homo sapiens, UniProt P08183); assay: Inhibition of MDR1 (unknown origin) expressed in MDCK-MDR1 cells assessed as decrease in ATP consumption at 10 uM incubated for 2 hrs by ATPlite luminescence assay relative to control; format: cell-based; conditions: MDCK-MDR1 cells expressing MDR1
Sequence of P-gp (MDR1, ABCB1) (P08183 whole entry): as above

[2] = molecular target: T2, Broad substrate specificity ATP-binding cassette transporter ABCG2 (Homo sapiens, UniProt Q9UNQ0); assay: Inhibition of BCRP (unknown origin) expressed in MDCK cells assessed as increase in Hoechst 33342 accumulation incubated for 30 mins by Hoechst 33342 dye based fluorescence assay; format: cell-based; conditions: read-out: EC50
T2 sequence (Q9UNQ0 whole entry): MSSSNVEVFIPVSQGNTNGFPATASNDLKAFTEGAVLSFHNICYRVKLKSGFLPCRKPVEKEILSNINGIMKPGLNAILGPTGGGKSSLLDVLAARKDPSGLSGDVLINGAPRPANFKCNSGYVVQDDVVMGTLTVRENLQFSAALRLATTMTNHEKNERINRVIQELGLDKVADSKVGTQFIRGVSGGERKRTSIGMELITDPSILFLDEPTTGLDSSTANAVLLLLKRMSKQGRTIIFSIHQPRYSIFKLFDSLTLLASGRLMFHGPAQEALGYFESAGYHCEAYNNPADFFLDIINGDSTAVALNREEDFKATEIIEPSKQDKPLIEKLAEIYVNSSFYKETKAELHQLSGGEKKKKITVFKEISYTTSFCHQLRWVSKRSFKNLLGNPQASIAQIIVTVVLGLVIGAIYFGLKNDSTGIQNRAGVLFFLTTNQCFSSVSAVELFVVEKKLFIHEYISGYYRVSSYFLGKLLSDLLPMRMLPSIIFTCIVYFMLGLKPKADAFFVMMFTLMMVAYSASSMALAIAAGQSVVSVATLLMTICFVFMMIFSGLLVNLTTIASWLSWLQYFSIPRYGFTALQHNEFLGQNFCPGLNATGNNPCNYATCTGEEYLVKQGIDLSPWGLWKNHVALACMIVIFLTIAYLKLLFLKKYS

[3] = molecular target: T1, ATP-dependent translocase ABCB1; assay: Inhibition of P-gp (unknown origin) expressed in MDCK-MDR1 cells assessed as increase in calcein-AM accumulation incubated for 30 mins by calcein-AM dye based fluorescence assay; format: cell-based
[4] = Stability of compound in human plasma assessed as half life at 1 uM incubated for 120 min by LC-MS/MS analysis; format: ADME, cell-free
Summary of the method: (§1)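 Analyte added to PBS or human plasma (healthy volunteer, stored at -80 °C) to 1 μM; incubated at 37 °C for 0, 30, 60 and 120 min, triplicate per time point. Internal standard solution added, centrifuged, supernatant dried under nitrogen and redissolved. Analyte quantified by LC-MS/MS in MRM mode; half-life derived from decay rate k.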

[5] = molecular target: T1, ATP-dependent translocase ABCB1; assay: Inhibition of P-gp in human K562/DOX cells assessed as drug level causing 50% increase in nuclear pirarubicin concentration incubated for 30 mins by fluorescence based assay; format: cell-based; conditions: read-out: I0.5
[6] = Chemical stability of compound assessed as half life in PBS at 1 uM incubated 120 mins by LC-MS/MS analysis; format: physicochemical; summary of the method: as §1
[7] = molecular target: T1, ATP-dependent translocase ABCB1; assay: Inhibition of MDR1 (unknown origin) expressed in MDCK-MDR1 cells assessed as decrease in ATP consumption incubated for 2 hrs by ATPlite luminescence assay; format: cell-based; conditions: mdck-mdr1, 2 h

Row | Compound | Alpha max [1] | inhibition at 2 h, 10 µM (P-gp (MDR1, ABCB1)) | EC50 [2] | EC50 [3] | half-life at 1 µM [4] | IC50 [5] | half-life at 1 µM [6] | inhibition (INH) [7]
1 | COc1cc(/C=C/C(=O)OC[C@@H](C)CN(C)CCCOC(=O)c2cc(OC)c(OC)c(OC)c2)cc(OC)c1OC | 0.75 | 20% | 3700 nM | 1380 nM | 0.483 h | 90 nM | ≥ 4 h | –
2 | COc1cc(/C=C/C(=O)OC[C@H](C)CN(C)CCCOC(=O)c2c3ccccc3cc3ccccc23)cc(OC)c1OC | 0.99 | – | 5900 nM | 950 nM | ≥ 4 h | 80 nM | ≥ 4 h | Not Active
3 | COc1cc(/C=C/C(=O)OC[C@H](C)CN(C)CCCCCCCOC(=O)c2c3ccccc3cc3ccccc23)cc(OC)c1OC | 0.65 | – | 6400 nM | 1400 nM | ≥ 4 h | 970 nM | ≥ 4 h | Not Active
4 | COc1cc(/C=C/C(=O)OCCCCCN(C)C[C@H](C)COC(=O)c2c3ccccc3cc3ccccc23)cc(OC)c1OC | 0.75 | – | 4600 nM | 760 nM | ≥ 4 h | 80 nM | ≥ 4 h | Not Active
5 | COc1cc(/C=C/C(=O)OCCCN(C)C[C@@H](C)COC(=O)c2c3ccccc3cc3ccccc23)cc(OC)c1OC | 0.8 | – | 6800 nM | 960 nM | ≥ 4 h | 170 nM | ≥ 4 h | Not Active
6 | COc1cc(/C=C/C(=O)OC[C@@H](C)CN(C)CCCOC(=O)c2c3ccccc3cc3ccccc23)cc(OC)c1OC | 0.79 | – | 2300 nM | 910 nM | ≥ 4 h | 180 nM | ≥ 4 h | Not Active
7 | COc1cc(/C=C/C(=O)OC[C@H](C)CN(C)CCCCCCCOC(=O)c2cc(OC)c(OC)c(OC)c2)cc(OC)c1OC | 0.81 | – | 4700 nM | 820 nM | 1.23 h | 590 nM | ≥ 4 h | Not Active
8 | COc1cc(/C=C/C(=O)OCCCCCN(C)C[C@H](C)COC(=O)c2cc(OC)c(OC)c(OC)c2)cc(OC)c1OC | 0.75 | – | 8100 nM | 110 nM | ≥ 4 h | 240 nM | ≥ 4 h | Not Active
9 | COc1cc(/C=C/C(=O)OC[C@H](C)CN(C)CCCCCOC(=O)c2c3ccccc3cc3ccccc23)cc(OC)c1OC | 0.88 | – | 2300 nM | 720 nM | ≥ 4 h | 80 nM | ≥ 4 h | Not Active
10 | COc1cc(/C=C/C(=O)OCCCCCN(C)C[C@@H](C)COC(=O)c2c3ccccc3cc3ccccc23)cc(OC)c1OC | 0.89 | – | 4600 nM | 810 nM | ≥ 4 h | 230 nM | ≥ 4 h | Not Active
11 | COc1cc(/C=C/C(=O)OCCCCCCCN(C)C[C@@H](C)COC(=O)c2c3ccccc3cc3ccccc23)cc(OC)c1OC | 0.93 | – | 6200 nM | 990 nM | ≥ 4 h | 200 nM | ≥ 4 h | Not Active
12 | COc1cc(/C=C/C(=O)OCCCCCCCN(C)C[C@@H](C)COC(=O)c2cc(OC)c(OC)c(OC)c2)cc(OC)c1OC | 0.83 | – | 4300 nM | 650 nM | ≥ 4 h | 120 nM | ≥ 4 h | Not Active
13 | COc1cc(/C=C/C(=O)OC[C@H](C)CN(C)CCCOC(=O)c2cc(OC)c(OC)c(OC)c2)cc(OC)c1OC | 0.99 | – | 33500 nM | 710 nM | 1.95 h | 140 nM | ≥ 4 h | Not Active
14 | COc1cc(/C=C/C(=O)OCCCCCCCN(C)C[C@H](C)COC(=O)c2c3ccccc3cc3ccccc23)cc(OC)c1OC | 0.99 | – | 7200 nM | 1040 nM | ≥ 4 h | 80 nM | ≥ 4 h | Not Active
15 | COc1cc(/C=C/C(=O)OC[C@@H](C)CN(C)CCCCCOC(=O)c2cc(OC)c(OC)c(OC)c2)cc(OC)c1OC | 0.99 | – | 4200 nM | 1100 nM | 0.3 h | 80 nM | ≥ 4 h | Not Active
16 | COc1cc(/C=C/C(=O)OC[C@@H](C)CN(C)CCCCCCCOC(=O)c2c3ccccc3cc3ccccc23)cc(OC)c1OC | 0.8 | – | 5600 nM | 930 nM | ≥ 4 h | 890 nM | ≥ 4 h | Not Active
17 | COc1cc(/C=C/C(=O)OC[C@@H](C)CN(C)CCCCCCCOC(=O)c2cc(OC)c(OC)c(OC)c2)cc(OC)c1OC | 0.74 | – | 2300 nM | 320 nM | 0.5 h | 380 nM | ≥ 4 h | Not Active
18 | COc1cc(/C=C/C(=O)OCCCCCCCN(C)C[C@H](C)COC(=O)c2cc(OC)c(OC)c(OC)c2)cc(OC)c1OC | 0.7 | – | 2500 nM | 550 nM | ≥ 4 h | 130 nM | ≥ 4 h | Not Active
19 | COc1cc(/C=C/C(=O)OCCCN(C)C[C@H](C)COC(=O)c2c3ccccc3cc3ccccc23)cc(OC)c1OC | 0.99 | – | 11000 nM | 910 nM | ≥ 4 h | 40 nM | ≥ 4 h | Not Active
20 | COc1cc(/C=C/C(=O)OC[C@@H](C)CN(C)CCCCCOC(=O)c2c3ccccc3cc3ccccc23)cc(OC)c1OC | 0.79 | – | 4700 nM | 690 nM | ≥ 4 h | 30 nM | ≥ 4 h | Not Active
21 | COc1cc(/C=C/C(=O)OCCCN(C)C[C@@H](C)COC(=O)c2cc(OC)c(OC)c(OC)c2)cc(OC)c1OC | 0.99 | – | 9500 nM | 73 nM | 0.9 h | 110 nM | ≥ 4 h | Not Active
